These results are taken from ChEMBL document CHEMBL1944576, “Synthesis and antiplasmodial evaluation of novel chromeno[2,3-b]chromene derivatives” (Bioorg Med Chem, 2012).

A word on the IC50: it is the concentration that gives 50% inhibition.

In one series the test system is Plasmodium falciparum. Put plainly: Antiplasmodial activity against chloroquine-sensitive ring-stage Plasmodium falciparum 3D7 assessed as [3H]hypoxanthine incorporation after 48 hrs by liquid scintillation counter. Type of series: functional, organism-based. Summed up: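 Ring-stage 3D7-infected erythrocytes at 0.5% parasitemia, 2.5% hematocrit, in triplicate wells with serial compound dilutions. After 48 h under standard culture conditions, 0.5 µCi [3H]-hypoxanthine was added per well and culture continued a further 24 h. Harvested cells counted by scintillation. Inhibition was taken against matched 0.5% DMSO controls. IC50 was obtained by linear interpolation, as the mean of two independent triplicate experiments.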

The nature of series [1]: Cytotoxicity against human NFF assessed as growth inhibition at 100 uM after 3 days by sulforhodamine B assay. It counts as cell-based. The following applies: NFF cells, read-out: GI. On the technique in general: Sulforhodamine B stains cellular protein and so reports cell mass.
The nature of series [2]: Cytotoxicity against human NFF assessed as growth inhibition at 50 uM after 3 days by sulforhodamine B assay. As to conditions: NFF cells, read-out: GI. It counts as cell-based.
For another series, the system named is NFF. Put plainly: Cytotoxicity against human NFF assessed as growth inhibition after 3 days by sulforhodamine B assay. Type of series: cell-based. As to conditions: 72 h. Summed up: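 NFF cells were kept in log phase in RPMI 1640 with 10% FCS and 1% streptomycin at 37 °C, 5% CO2. They were seeded at 3000/well and grown 24 h before treatment. Compounds went in as DMSO solutions diluted in medium, with DMSO ≤1% and DMSO-matched controls. After 3 days cells were PBS-washed and fixed in methylated spirits. Total protein was measured by sulforhodamine B, in triplicate across three independent experiments.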

For `COc1cccc2c1C[C@@H]1[C@H](/C=C/c3ccc(Br)cc3)c3c(OC)cccc3O[C@]1(c1ccc(Br)cc1)O2`, in the series with Plasmodium falciparum, the half-maximal inhibitory concentration (IC50) was 39.8 µM. For the same compound, in series [1], the inhibition at 72 h, 100 µM is 38%. Take `COc1cccc2c1C[C@@H]1[C@H](/C=C/c3ccc(Cl)cc3)c3c(OC)cccc3O[C@]1(c1ccc(Cl)cc1)O2`: the IC50 with Plasmodium falciparum came out at 8.3 µM. Also, in series [1], the inhibition at 72 h, 100 µM amounted to 83.6%. Consider `COc1ccc(/C=C/[C@@H]2c3c(OC)cccc3O[C@]3(c4ccc(OC)cc4)Oc4cccc(OC)c4C[C@H]23)cc1`, for which the IC50 in the series with Plasmodium falciparum came to 8.2 µM. Moreover, in series [1], the inhibition at 72 h, 100 µM is 54.6%.

On to `COc1cccc2c1C[C@@H]1[C@H](/C=C/c3ccc(C)cc3)c3c(OC)cccc3O[C@]1(c1ccc(C)cc1)O2`, for which the 50% inhibitory concentration (IC50) with Plasmodium falciparum worked out at 6.8 µM. The inhibition at 72 h, 100 µM in series [1] came out at 60.1%. The matching figures for `COc1ccc2c(c1)C[C@@H]1[C@H](/C=C/c3ccccc3)c3cc(OC)ccc3O[C@]1(c1ccccc1)O2`: 10.2 µM and 51.4%. As for `COc1ccc2c(c1)C[C@@H]1[C@H](/C=C/c3ccc(Br)cc3)c3cc(OC)ccc3O[C@]1(c1ccc(Br)cc1)O2`, the IC50 in the series on Plasmodium falciparum turned out to be 17.2 µM. Moreover, the inhibition at 72 h, 100 µM in series [1] came out at 51%.

For the compound `COc1ccc2c(c1)C[C@@H]1[C@H](/C=C/c3ccc(Cl)cc3)c3cc(OC)ccc3O[C@]1(c1ccc(Cl)cc1)O2`, in the series with Plasmodium falciparum, the IC50 is 35.6 µM. Also, the inhibition at 72 h, 100 µM in series [1] was 40.4%. Turning to `COc1ccc2c(c1)C[C@@H]1[C@H](/C=C/c3ccc(C)cc3)c3cc(OC)ccc3O[C@]1(c1ccc(C)cc1)O2`, the IC50 in the series on Plasmodium falciparum is 8.9 µM. Moreover, in series [1], the inhibition at 72 h, 100 µM was 40%. Regarding `COc1cccc2c1C[C@@H]1[C@H](/C=C/c3ccccc3)c3c(OC)cccc3O[C@]1(c1ccccc1)O2`, the IC50 in the series with Plasmodium falciparum came to 17.3 µM. Also, the inhibition at 72 h, 100 µM in series [1] came out at 48.6%. For the compound `COc1cc(OC)c2c(c1OC)O[C@@H](c1ccccc1)[C@H]1[C@@H]2Oc2c(OC)c(OC)cc(OC)c2[C@@H]1/C=C/c1ccccc1` (relative stereo), the half-inhibitory concentration (IC50) in the series on Plasmodium falciparum was determined as 3.9 µM. The inhibition at 72 h, 50 µM in series [2] amounted to 46.9%. For the compound `CCN(CC)CCCC(C)Nc1ccnc2cc(Cl)ccc12` (stereo unspecified) [CHLOROQUINE], in the series on NFF, the IC50 amounted to 34 µM.
